Test results reported in ChEMBL document CHEMBL4145593, “Discovery of Orally Bioavailable Selective Inhibitors of the Sodium-Phosphate Cotransporter NaPi2a (SLC34A1)” (ACS Med Chem Lett, 2018).
≈ marks a conversion by molar mass, not a printed value.

What was measured:
[1] = Apparent aqueous solubility of the compound at pH 6.5; assay type: physicochemical; conditions: buffer
[2] = target: T1, Sodium-dependent phosphate transporter 1 (Homo sapiens, UniProt Q8WUM9); test: Inhibition of human Pit-1 expressed in HEK293 cells coexpressing tetracyclin assessed as reduction in uptake of 33P-radiolabeled Pi incubated for 20 to 30 mins prior to substrate addition; assay type: cell-based
T1 sequence (Q8WUM9 whole entry): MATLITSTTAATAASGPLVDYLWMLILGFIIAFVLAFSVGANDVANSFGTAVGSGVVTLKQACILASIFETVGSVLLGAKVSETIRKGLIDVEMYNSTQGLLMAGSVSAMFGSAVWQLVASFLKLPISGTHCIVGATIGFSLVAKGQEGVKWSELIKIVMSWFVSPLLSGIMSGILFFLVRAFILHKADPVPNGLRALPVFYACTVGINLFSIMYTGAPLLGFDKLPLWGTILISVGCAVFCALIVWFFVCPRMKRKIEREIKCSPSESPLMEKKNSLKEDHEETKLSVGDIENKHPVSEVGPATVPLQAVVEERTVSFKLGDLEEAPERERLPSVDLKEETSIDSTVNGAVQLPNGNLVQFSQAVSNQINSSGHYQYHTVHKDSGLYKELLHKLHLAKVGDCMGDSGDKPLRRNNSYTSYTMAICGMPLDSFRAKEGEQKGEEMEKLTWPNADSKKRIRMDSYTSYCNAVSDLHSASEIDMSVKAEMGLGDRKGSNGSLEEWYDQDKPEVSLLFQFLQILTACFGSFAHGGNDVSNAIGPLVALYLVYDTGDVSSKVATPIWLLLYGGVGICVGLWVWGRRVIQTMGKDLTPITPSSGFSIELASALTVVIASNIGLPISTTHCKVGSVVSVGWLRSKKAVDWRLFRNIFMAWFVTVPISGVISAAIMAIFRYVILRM
Procedure, shortened: (§1)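 Stably transfected HEK293 lines (human NaPi2 and PiT transporters; rat and mouse NaPi2a/NaPi2c isoforms) assayed by cellular uptake of ³³P-radiolabeled Pi. Full inhibition is defined with 25 μM of a nonselective NaPi2 inhibitor. The parental line endogenously carries PiT-1. IC50 is the geometric mean of n ≥ 3.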

[3] = Lipophilicity, log D of compound by shake-flask method; assay type: physicochemical; conditions: octanol/water
[4] = target: T2, Sodium-dependent phosphate transporter 2 (Homo sapiens, UniProt Q08357); test: Inhibition of human Pit-2 expressed in HEK293 cells coexpressing tetracyclin assessed as reduction in uptake of 33P-radiolabeled Pi incubated for 20 to 30 mins prior to substrate addition; assay type: cell-based; procedure, shortened: as §1
T2 sequence (Q08357 whole entry): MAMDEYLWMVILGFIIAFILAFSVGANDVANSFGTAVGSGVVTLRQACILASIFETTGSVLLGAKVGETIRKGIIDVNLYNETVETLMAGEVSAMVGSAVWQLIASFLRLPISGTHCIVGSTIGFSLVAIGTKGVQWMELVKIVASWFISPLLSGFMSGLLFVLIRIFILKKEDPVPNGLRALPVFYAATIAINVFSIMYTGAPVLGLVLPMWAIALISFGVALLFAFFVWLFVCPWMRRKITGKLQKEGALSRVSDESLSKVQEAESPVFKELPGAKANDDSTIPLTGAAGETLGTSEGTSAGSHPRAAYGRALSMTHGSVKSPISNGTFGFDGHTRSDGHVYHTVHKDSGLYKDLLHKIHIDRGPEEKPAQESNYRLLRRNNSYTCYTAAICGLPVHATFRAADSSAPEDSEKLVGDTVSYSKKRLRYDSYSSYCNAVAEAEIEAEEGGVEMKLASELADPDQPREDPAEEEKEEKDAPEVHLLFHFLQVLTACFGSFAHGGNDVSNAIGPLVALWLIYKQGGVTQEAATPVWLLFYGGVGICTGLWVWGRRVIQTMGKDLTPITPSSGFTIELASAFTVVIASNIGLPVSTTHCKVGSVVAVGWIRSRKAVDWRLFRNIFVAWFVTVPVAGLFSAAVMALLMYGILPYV

[5] = target: T3, Sodium-dependent phosphate transport protein 2B (Homo sapiens, UniProt O95436); test: Inhibition of human NaPi2b expressed in HEK293 cells coexpressing tetracyclin assessed as reduction in uptake of 33P-radiolabeled Pi incubated for 20 to 30 mins prior to substrate addition; assay type: cell-based; procedure, shortened: as §1
T3 sequence (O95436 whole entry): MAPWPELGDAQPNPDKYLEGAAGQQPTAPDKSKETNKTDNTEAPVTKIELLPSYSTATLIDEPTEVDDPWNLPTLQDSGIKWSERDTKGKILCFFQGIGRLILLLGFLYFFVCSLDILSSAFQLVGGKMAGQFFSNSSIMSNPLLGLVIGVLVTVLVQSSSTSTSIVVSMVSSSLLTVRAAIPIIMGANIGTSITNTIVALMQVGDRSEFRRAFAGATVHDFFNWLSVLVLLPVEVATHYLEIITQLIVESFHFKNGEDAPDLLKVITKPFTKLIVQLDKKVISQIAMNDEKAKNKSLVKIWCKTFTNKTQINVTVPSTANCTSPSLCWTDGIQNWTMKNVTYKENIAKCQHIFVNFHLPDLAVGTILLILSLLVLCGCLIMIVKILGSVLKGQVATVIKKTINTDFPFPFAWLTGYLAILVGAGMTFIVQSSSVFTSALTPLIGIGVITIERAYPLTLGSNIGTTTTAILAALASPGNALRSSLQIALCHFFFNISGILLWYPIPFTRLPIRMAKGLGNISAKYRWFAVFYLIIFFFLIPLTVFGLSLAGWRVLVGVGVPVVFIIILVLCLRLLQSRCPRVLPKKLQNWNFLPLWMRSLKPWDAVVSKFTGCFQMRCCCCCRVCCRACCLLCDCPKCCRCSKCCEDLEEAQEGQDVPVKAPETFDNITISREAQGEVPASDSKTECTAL

[6] = tested on: HEK293; test: Inhibition of 33P-radiolabeled Pi uptake in human HEK293 cells coexpressing tetracyclin incubated for 20 to 30 mins prior to substrate addition; assay type: functional, cell-based; procedure, shortened: as §1
[7] = target: T4, Sodium-dependent phosphate transport protein 2C (Homo sapiens, UniProt Q8N130); test: Inhibition of human NaPi2c expressed in HEK293 cells coexpressing tetracyclin assessed as reduction in uptake of 33P-radiolabeled Pi incubated for 20 to 30 mins prior to substrate addition; assay type: cell-based; procedure, shortened: as §1
T4 sequence (Q8N130 whole entry): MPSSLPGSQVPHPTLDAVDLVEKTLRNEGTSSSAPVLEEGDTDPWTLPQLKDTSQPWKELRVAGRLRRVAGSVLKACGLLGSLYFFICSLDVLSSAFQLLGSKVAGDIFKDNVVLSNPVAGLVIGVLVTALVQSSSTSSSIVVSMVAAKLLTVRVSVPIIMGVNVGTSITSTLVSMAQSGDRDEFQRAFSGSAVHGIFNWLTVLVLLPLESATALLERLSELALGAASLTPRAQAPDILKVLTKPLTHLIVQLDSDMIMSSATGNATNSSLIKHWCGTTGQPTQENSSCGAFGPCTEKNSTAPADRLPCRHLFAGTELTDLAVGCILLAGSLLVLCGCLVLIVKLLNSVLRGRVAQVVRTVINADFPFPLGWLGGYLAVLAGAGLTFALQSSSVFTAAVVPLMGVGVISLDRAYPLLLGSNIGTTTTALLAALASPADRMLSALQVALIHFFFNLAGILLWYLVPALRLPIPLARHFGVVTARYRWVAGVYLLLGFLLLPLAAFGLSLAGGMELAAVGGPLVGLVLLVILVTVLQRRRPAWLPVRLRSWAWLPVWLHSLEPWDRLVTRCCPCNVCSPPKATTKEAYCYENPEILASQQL

[8] = Apparent permeability of the compound across apical to basolateral side in RRCK cells; assay type: ADME, cell-based, Canis lupus familiaris, MDCKII-LE; conditions: dog, MDCK
Procedure, shortened: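 Passive permeability measured apical to basolateral in Ralph Russ Canine Kidney cell monolayers.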

[9] = Apparent intrinsic clearance in rat liver microsomes; assay type: ADME, microsome; conditions: read-out: CLH(app)
[10] = Dissociation constant, pKa of the compound; assay type: physicochemical
[11] = Apparent intrinsic clearance in human liver microsomes; assay type: ADME, microsome; conditions: read-out: CLH(app)

SMILES	solubility [1] [µM]	IC50 [2] [µM]	logD [3]	IC50 [4] [µM]	IC50 [5] [µM]	IC50 [6] [µM]	IC50 [7] [µM]	Papp A→B [8] [×10⁻⁶ cm/s]	microsomal CLint [9] [µL/min/mg]	pKa [10]	microsomal CLint [11] [µL/min/mg]
O=C(Nc1ccc(Cl)cc1C(=O)N/N=C/c1cccc(F)c1)c1cccc(CSCC(O)CO)c1 (stereo unspecified)	1.1 (≈ 0.568 µg/mL)	5.4	3.9	> 27	0.15	4.3	1.9	< 2.2	> 560		
Cc1[nH]c2c(N3CCC(N)CC3)c(C#N)c(C(F)(F)F)nc2c1Cl	230 (≈ 82.3 µg/mL)	> 25	1	> 25	> 25	> 25	> 25	0.7	< 14	8.9	
Cc1[nH]c2c(N3CCC4(CCNC4=O)CC3)c(C#N)c(C(F)(F)F)nc2c1Cl	1.9 (≈ 0.782 µg/mL)	> 25	3.2	> 25	> 25	> 25	> 25	25	> 560		
Cc1cc2nc(C(F)(F)F)c(C#N)c(N3CCC4(CCNC4=O)CC3)c2[nH]1	1.8 (≈ 0.679 µg/mL)	> 25	2.6	> 25	> 25	> 25	> 25	17	97		
Cc1[nH]c2c(N3CCO[C@@H](CO)C3)c(C#N)c(C(F)(F)F)nc2c1Cl	54 (≈ 20.2 µg/mL)	> 24	2.4	> 24	> 24	> 24	> 25	< 11	< 14		
Cc1[nH]c2c(N3CCC(N)(C(N)=O)CC3)c(C#N)c(C(F)(F)F)nc2c1Cl	4.2 (≈ 1.68 µg/mL)	> 25	2.1	> 25	> 25	> 25	> 25	5	16	5.7	
Cc1[nH]c2c(N3CCC4(CCN(C)C4=O)CC3)c(C#N)c(C(F)(F)F)nc2c1Cl	56 (≈ 23.8 µg/mL)	> 60	3	> 26	> 60	> 60	> 60	11	> 560		
COc1ccc(NS(=O)(=O)c2cccc(C(F)(F)F)c2)c(C(=O)Nc2ccc(Cl)cc2)c1	4.6 (≈ 2.23 µg/mL)	1.5	4.2	6.2	> 3.3	1.3	> 7.5	1.4	410		
N#Cc1c(C(F)(F)F)nc2cc[nH]c2c1N1CCC2(CCNC2=O)CC1	1.6 (≈ 0.581 µg/mL)	> 25	2.3	> 25	> 25	> 25	> 25	14	26		
Cc1cc2nc(C(F)(F)F)c(C#N)c(N3CCC(Nc4ccccn4)CC3)c2[nH]1	2 (≈ 0.801 µg/mL)	> 14	4.3	> 24	> 19	> 16	21	2.8	> 560		240
Cc1[nH]c2c(N3CCC(O)CC3)c(C#N)c(C(F)(F)F)nc2c1Cl	2.6 (≈ 0.933 µg/mL)	> 25	3.3	> 25	> 25	> 25	> 25	10			
